According to ChEMBL document CHEMBL3232859, “Absolute configuration of (13R)- and (13S)-labdane diterpenes coexisting in Ageratina jocotepecana” (2014):
Values after ≈ are worked out from the molar mass of the structure shown. Active and inactive are the calls of the source. No cut-off for these calls is given here.

tested on: Staphylococcus aureus; experiment: Antibacterial activity against Staphylococcus aureus assessed as growth inhibition after 18 hrs by agar diffusion method; assay type: functional
Method in brief: (§1)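 MIC by agar diffusion: ethanolic solutions, starting at a maximum of 0.01 mg/μL with successive 2-fold dilutions; 6 μL aliquots deposited on solidified agar; inhibition zone diameter read after 18 h incubation at 37 °C. Cefotaxime positive control, EtOH negative control.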

Row | MIC [µg/mL] | SMILES
1 | 130 (≈ 0.285 mM) | CO/N=C(\C(=O)N[C@@H]1C(=O)N2C(C(=O)O)=C(COC(C)=O)CS[C@H]12)c1csc(N)n1 [CEFOTAXIME]
2 | 2340 (≈ 7.21 mM) | C[C@H](CC[C@@H]1[C@@]2(C)CCCC(C)(C)[C@@H]2CC[C@@]1(C)O)CC(=O)O
3 | 780 (≈ 2.54 mM) | CC1=CC[C@H]2C(C)(C)CCC[C@]2(C)[C@H]1CC[C@H](C)CC(=O)O
4 | 10000 (≈ 32.8 mM) | CC1=CC[C@H]2C(C)(C)CCC[C@]2(C)[C@H]1CC/C(C)=C\C(=O)O

tested on: Klebsiella pneumoniae; experiment: Antibacterial activity against Klebsiella pneumoniae assessed as growth inhibition at 0.01 mg/uL after 18 hrs by agar diffusion method; assay type: functional, organism-based
Method in brief: (§2)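 Single-concentration agar diffusion screen: 6 μL aliquots of ethanolic solutions of pure compounds (0.01 mg/μL) deposited on solidified agar; inhibition zone diameter measured after 18 h incubation at 37 °C.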

Row | SMILES | growth inhibition (GI)
5 | C[C@H](CC[C@@H]1[C@@]2(C)CCCC(C)(C)[C@@H]2CC[C@@]1(C)O)CC(=O)O | inactive
6 | CC1=CC[C@H]2C(C)(C)CCC[C@]2(C)[C@H]1CC[C@H](C)CC(=O)O | inactive
7 | CC1=CC[C@H]2C(C)(C)CCC[C@]2(C)[C@H]1CC/C(C)=C\C(=O)O | inactive

tested on: Escherichia coli; experiment: Antibacterial activity against Escherichia coli assessed as growth inhibition at 0.01 mg/uL after 18 hrs by agar diffusion method; assay type: functional, organism-based; method in brief: as §2

Row | SMILES | growth inhibition (GI)
8 | C[C@H](CC[C@@H]1[C@@]2(C)CCCC(C)(C)[C@@H]2CC[C@@]1(C)O)CC(=O)O | inactive
9 | CC1=CC[C@H]2C(C)(C)CCC[C@]2(C)[C@H]1CC[C@H](C)CC(=O)O | inactive
10 | CC1=CC[C@H]2C(C)(C)CCC[C@]2(C)[C@H]1CC/C(C)=C\C(=O)O | inactive

tested on: Bacillus subtilis; experiment: Antibacterial activity against Bacillus subtilis assessed as growth inhibition after 18 hrs by agar diffusion method; assay type: functional; method in brief: as §1

Row | MIC [µg/mL] | SMILES
11 | 12500 (≈ 27.4 mM) | CO/N=C(\C(=O)N[C@@H]1C(=O)N2C(C(=O)O)=C(COC(C)=O)CS[C@H]12)c1csc(N)n1 [CEFOTAXIME]
12 | 1560 (≈ 4.81 mM) | C[C@H](CC[C@@H]1[C@@]2(C)CCCC(C)(C)[C@@H]2CC[C@@]1(C)O)CC(=O)O
13 | 150 (≈ 0.489 mM) | CC1=CC[C@H]2C(C)(C)CCC[C@]2(C)[C@H]1CC[C@H](C)CC(=O)O
14 | 1000 (≈ 3.28 mM) | CC1=CC[C@H]2C(C)(C)CCC[C@]2(C)[C@H]1CC/C(C)=C\C(=O)O
